Experiments:
[1] = Selectivity index, ratio of CC50 for human mock-infected MT4 cells to EC50 for HIV1 3B harboring reverse transcriptase K103N mutant infected in human MT4 cells; type: toxicity, cell-based; conditions: MT4 cells (mock-infected for CC50, HIV-1 infected for EC50)
How it was run: (§1)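 Selectivity index is CC50/EC50. CC50 is the concentration that reduces OD540 of mock-infected MT-4 cells by 50% in the 5-day MTT assay. EC50 is the 50% protection from virus-induced cytopathicity, measured in parallel on infected wells.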

[2] = Inhibition of recombinant wild type HIV1 reverse transcriptase using DIG-dUTP/biotin-dUTP/dTTP assessed as suppression of biotin-dUTP incorporation after 1 hr by ELISA; set-up: species or system Human immunodeficiency virus 1
How it was run: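 Recombinant WT HIV-1 RT in a Roche colorimetric kit: template plus DIG-dUTP, biotin-dUTP and dTTP, ±inhibitor, 1 h at 37 °C. Product captured on streptavidin plate 1 h at 37 °C, anti-DIG-POD 1 h at 37 °C, ABTS developed at 25 °C, read at OD405. IC50 is the concentration inhibiting biotin-dUTP incorporation by 50%.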

[3] = system: Human immunodeficiency virus 1; test: Antiviral activity against wild type HIV1 3B harboring reverse transcriptase infected in human MT4 cells assessed as protection against virus induced cytotoxicity after 5 days by MTT assay; type: functional, cell-based; conditions: Human immunodeficiency virus 1, 3B, MT4, 120 h
How it was run: (§2)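 MTT cytopathicity assay in MT-4 cells (6 × 10^5 cells/mL). Compounds serially diluted 5-fold in triplicate wells, run in parallel on infected and mock-infected cells. Virus added at 100−300 CCID50 per well. Viability read spectrophotometrically at 540 and 690 nm after 5 days, using the median OD of three wells.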

[4] = Antiviral activity against HIV2 ROD harboring reverse transcriptase infected in human MT4 cells assessed as protection against virus induced cytotoxicity after 5 days by MTT assay; type: functional, cell-based, Human immunodeficiency virus type 2 (ISOLATE ROD); conditions: Human immunodeficiency virus 2, MT4, 120 h
How it was run: as §2, with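 “wells. EC50 is the concentration giving 50% protection from viral cytopathogenicity.” for “wells.”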

[5] = Cytotoxicity against human mock-infected MT4 cells assessed as reduction in cell viability after 5 days by MTT assay; type: toxicity, cell-based
How it was run: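 Mock-infected MT-4 cells (6 × 10^5 cells/mL at seeding) with serial 5-fold compound dilutions in triplicate wells. Viability read by MTT after 5 days, absorbance at 540 and 690 nm, median OD of three wells. CC50 is the concentration reducing OD540 of mock-infected cells by 50%.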

[6] = Selectivity index, ratio of CC50 for human mock-infected MT4 cells to EC50 for wild type HIV1 3B harboring reverse transcriptase infected in human MT4 cells; type: toxicity, cell-based; conditions: MT4 cells (mock-infected for CC50, HIV-1 infected for EC50); how it was run: as §1
[7] = Selectivity index, ratio of CC50 for human mock-infected MT4 cells to EC50 for HIV1 RES056 harboring reverse transcriptase K103N/Y181C double mutant infected in human MT4 cells; type: toxicity, cell-based; conditions: MT4 cells (mock-infected for CC50, HIV-1 infected for EC50); how it was run: as §1
[8] = system: Human immunodeficiency virus 1; test: Antiviral activity against HIV1 3B harboring reverse transcriptase L100I mutant infected in human MT4 cells assessed as protection against virus induced cytotoxicity after 5 days by MTT assay; type: functional, cell-based; conditions: Human immunodeficiency virus 1, 3B, MT4, 120 h
How it was run: as §2, with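 “wells. EC50 is the concentration giving 50% protection from viral cytopathogenicity.” for “wells.”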

[9] = system: Human immunodeficiency virus 1; test: Antiviral activity against HIV1 3B harboring reverse transcriptase K103N mutant infected in human MT4 cells assessed as protection against virus induced cytotoxicity after 5 days by MTT assay; type: functional, cell-based; conditions: Human immunodeficiency virus 1, 3B, MT4, 120 h
How it was run: as §2, with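 “wells. EC50 is the concentration giving 50% protection from viral cytopathogenicity.” for “wells.”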

[10] = system: Human immunodeficiency virus 1; test: Antiviral activity against HIV1 3B harboring reverse transcriptase Y181C mutant infected in human MT4 cells assessed as protection against virus induced cytotoxicity after 5 days by MTT assay; type: functional, cell-based; conditions: Human immunodeficiency virus 1, 3B, MT4, 120 h; how it was run: as §2
[11] = system: Human immunodeficiency virus 1; test: Antiviral activity against HIV1 3B harboring reverse transcriptase Y188L mutant infected in human MT4 cells assessed as protection against virus induced cytotoxicity after 5 days by MTT assay; type: functional, cell-based; conditions: Human immunodeficiency virus 1, 3B, MT4, 120 h
How it was run: as §2, with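 “wells. EC50 is the concentration giving 50% protection from viral cytopathogenicity.” for “wells.”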

[12] = system: Human immunodeficiency virus 1; test: Antiviral activity against HIV1 3B harboring reverse transcriptase E138K mutant infected in human MT4 cells assessed as protection against virus induced cytotoxicity after 5 days by MTT assay; type: functional, cell-based; conditions: Human immunodeficiency virus 1, 3B, MT4, 120 h
How it was run: as §2, with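 “wells. EC50 is the concentration giving 50% protection from viral cytopathogenicity.” for “wells.”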

[13] = system: Human immunodeficiency virus 1; test: Antiviral activity against HIV1 3B harboring reverse transcriptase F227L/V106A double mutant infected in human MT4 cells assessed as protection against virus induced cytotoxicity after 5 days by MTT assay; type: functional, cell-based; conditions: Human immunodeficiency virus 1, 3B, MT4, 120 h
How it was run: as §2, with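 “wells. EC50 is the concentration giving 50% protection from viral cytopathogenicity.” for “wells.”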

[14] = Selectivity index, ratio of CC50 for human mock-infected MT4 cells to EC50 for HIV1 3B harboring reverse transcriptase L100I mutant infected in human MT4 cells; type: toxicity, cell-based; conditions: MT4 cells (mock-infected for CC50, HIV-1 infected for EC50); how it was run: as §1
[15] = Selectivity index, ratio of CC50 for human mock-infected MT4 cells to EC50 for HIV1 3B harboring reverse transcriptase Y181C mutant infected in human MT4 cells; type: toxicity, cell-based; conditions: MT4 cells (mock-infected for CC50, HIV-1 infected for EC50); how it was run: as §1
[16] = Selectivity index, ratio of CC50 for human mock-infected MT4 cells to EC50 for HIV1 3B harboring reverse transcriptase Y188L mutant infected in human MT4 cells; type: toxicity, cell-based; conditions: MT4 cells (mock-infected for CC50, HIV-1 infected for EC50); how it was run: as §1
[17] = Selectivity index, ratio of CC50 for human mock-infected MT4 cells to EC50 for HIV1 3B harboring reverse transcriptase E138K mutant infected in human MT4 cells; type: toxicity, cell-based; conditions: MT4 cells (mock-infected for CC50, HIV-1 infected for EC50); how it was run: as §1
[18] = Selectivity index, ratio of CC50 for human mock-infected MT4 cells to EC50 for HIV1 3B harboring reverse transcriptase F227L/V106A double mutant infected in human MT4 cells; type: toxicity, cell-based; conditions: MT4 cells (mock-infected for CC50, HIV-1 infected for EC50); how it was run: as §1
[19] = molecular target: Human immunodeficiency virus type 1 reverse transcriptase (Human immunodeficiency virus 1, UniProt Q72547, K103N/Y181C); test: Inhibition of recombinant HIV1 reverse transcriptase K103N/Y181C double mutant using DIG-dUTP/biotin-dUTP/dTTP assessed as suppression of biotin-dUTP incorporation after 1 hr by ELISA
[20] = system: Human immunodeficiency virus 1; test: Fold resistance, ratio of IC50 for recombinant HIV1 reverse transcriptase K103N/Y181C double mutant to IC50 for wild type HIV1 reverse transcriptase
How it was run: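 Ratio of mutant to WT IC50. Recombinant WT and K103N/Y181C RT were assayed with a kit: template plus DIG-dUTP, biotin-dUTP and dTTP, with or without inhibitor, 1 h at 37 °C. Product was captured on streptavidin, detected with anti-DIG-POD and ABTS, and read at 405 nm. IC50 is the concentration inhibiting biotin-dUTP incorporation by 50%.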

[21] = system: Human immunodeficiency virus 1; test: Antiviral activity against HIV1 RES056 harboring reverse transcriptase K103N/Y181C double mutant infected in human MT4 cells assessed as protection against virus induced cytotoxicity after 5 days by MTT assay; type: functional, cell-based; conditions: Human immunodeficiency virus 1, RES056, MT4, 120 h; how it was run: as §2

| Structure (SMILES) | selectivity ratio [1] | IC50 [2] [nM] | EC50 [3] [nM] | EC50 [4] [nM] | CC50 at 120 h [5] [nM] | selectivity ratio [6] | selectivity ratio [7] | EC50 [8] [nM] | EC50 [9] [nM] | EC50 [10] [nM] | EC50 [11] [nM] | EC50 [12] [nM] | EC50 [13] [nM] | selectivity ratio [14] | selectivity ratio [15] | selectivity ratio [16] | selectivity ratio [17] | selectivity ratio [18] | IC50 [19] [nM] | Ratio IC50 [20] | also measured |
| --- | --- | --- | --- | --- | --- | --- | --- | --- | --- | --- | --- | --- | --- | --- | --- | --- | --- | --- | --- | --- | --- |
| Cc1cc(C)c(Oc2nc(NC3CCN(Cc4ccc(S(C)(=O)=O)cc4)CC3)nc3ccsc23)c(C)c1 | 548 | 650 | 5.7 | > 3420 | 3420 | 595 | 12 | 23.9 | 6.2 | 28.9 | 32.2 | 18.2 | 23.9 | 143 | 118 | 106 | 187 | 81 | 2500 | 3.84 |  |
| Cc1cc(C#N)cc(C)c1Oc1nc(NC2CCN(Cc3ccncc3)CC2)nc2ccsc12 | 2090 | 1300 | 10.3 | > 20600 | 20600 | 2000 | 32 | 81.6 | 9.9 | 42.7 | 55.3 | 42.2 | 130 | 253 | 483 | 373 | 489 | 159 | 3740 | 2.87 |  |
| Cc1cc(C)c(Oc2nc(NC3CCN(Cc4cccc(C#N)c4)CC3)nc3ccsc23)c(C)c1 | 445 | 1060 | 21.1 | > 17200 | 17200 | 819 | ≤ 3 | 476 | 38.7 | 193 | 143 | 50.9 | 392 | 36 | 89 | 120 | 339 | 44 | 5570 | 5.25 |  |
| Cc1cc(C)c(Oc2nc(NC3CCN(Cc4ccncc4)CC3)nc3ccsc23)c(C)c1 | 777 | 210 | 7.6 | > 5650 | 5650 | 747 | 27 | 56.1 | 7.3 | 24.6 | 37.1 | 20.9 | 133 | 101 | 230 | 152 | 270 | 42 | 1260 | 6 |  |
| Cc1cc(C#N)cc(C)c1Oc1nc(NC2CCN(Cc3ccc(F)cc3)CC2)nc2ccsc12 | 16200 | 810 | 7.5 | ≥ 141000 | 141000 | 18700 | 131 | 90.9 | 8.7 | 37.8 | 44.8 | 34.4 | 712 | 1550 | 3740 | 3140 | 4100 | 198 | 2570 | 3.17 |  |
| Cc1cc(C)c(Oc2nc(NC3CCN(Cc4ccc(F)cc4F)CC3)nc3ccsc23)c(C)c1 | 86 | 1600 | 36.8 | > 14000 | 14000 | 380 | < 1 | 1240 | 163 | 660 | 787 | 174 | 6610 | 11 | 21 | 18 | 80 | 2 | 46400 | 30 |  |
| Cc1cc(C)c(Oc2nc(NC3CCN(Cc4ccc(F)cc4)CC3)nc3ccsc23)c(C)c1 | 130 | 1230 | 25.7 | > 11900 | 11900 | 465 | 2 | 1210 | 91.8 | 182 | 715 | 166 | 5310 | 10 | 66 | 17 | 72 | 2 | 6570 | 5.34 |  |
| Cc1cc(C#N)cc(C)c1Oc1nc(NC2CCN(Cc3ccc(Br)cc3)CC2)nc2ccsc12 |  |  | 26.6 | > 24300 | 24300 | 916 | 12 |  |  |  |  |  |  |  |  |  |  |  |  |  | EC50 [21]: 2030 nM |
| Cc1cn([C@H]2C[C@H](N=[N+]=[N-])[C@@H](CO)O2)c(=O)[nH]c1=O [ZIDOVUDINE] | > 1430 |  | 5.8 | 6.6 | > 93600 | > 13100 | > 9150 | 3.8 | 5.2 | 6.7 | 6.3 | 7.3 |  | > 1990 | > 1120 | > 1180 | > 1030 | > 1560 |  |  | EC50 [21]: 10 nM |
| COC(=O)c1ccc(CN2CCC(Nc3nc(Oc4c(C)cc(C#N)cc4C)c4sccc4n3)CC2)cc1 |  |  | 3.25 | > 41400 | 41400 | 12700 | 59 |  |  |  |  |  |  |  |  |  |  |  |  |  | EC50 [21]: 700 nM |
| Cc1cc(C#N)cc(C)c1Oc1nc(NC2CCN(Cc3ccccc3C#N)CC2)nc2ccsc12 |  |  | 5.71 | > 5780 | 5790 | 1010 | 7 |  |  |  |  |  |  |  |  |  |  |  |  |  | EC50 [21]: 810 nM |
| Cc1ccnc2c1NC(=O)c1cccnc1N2C1CC1 [NEVIRAPINE] |  | 2320 |  |  | > 15000 |  |  | 2110 | 5390 | 15000 | > 15000 | 271 | > 15000 |  |  |  |  |  |  |  | EC50 [21]: ≥ 7590 nM |
| Cc1cc(C#N)cc(C)c1Oc1nc(NC2CCN(Cc3ccccc3F)CC2)nc2ccsc12 |  |  | 8.23 | > 189000 | 189000 | 23000 | 8 |  |  |  |  |  |  |  |  |  |  |  |  |  | EC50 [21]: 24200 nM |

— ChEMBL document CHEMBL3853327 (J Med Chem, 2016)
